According to ChEMBL document CHEMBL4043171, “Chemoselective fluorination and chemoinformatic analysis of griseofulvin: Natural vs fluorinated fungal metabolites” (Bioorg Med Chem, 2017):
Active and inactive are the calls of the source. The calls are words filed in the database; no cut-off is given here.

Legend:
MDA-MB-231 = test: Cytotoxicity against human MDA-MB-231 cells assessed as reduction in cell viability at 50 uM by cell titer 96 aqueous one solution cell proliferation assay; type: functional, cell-based
MDA-MB-435 [1] = test: Cytotoxicity against human MDA-MB-435 cells assessed as reduction in cell viability at 50 uM by cell titer 96 aqueous one solution cell proliferation assay; type: functional, cell-based
OVCAR-3 [2] = test: Cytotoxicity against human OVCAR3 cells assessed as reduction in cell viability at 50 uM by cell titer 96 aqueous one solution cell proliferation assay; type: functional, cell-based
Nannizzia gypsea = test: Antifungal activity against Microsporum gypseum at 25 ug/disc incubated for 5 days by agar disk diffusion method; type: functional; conditions: 120 h, read-out: DIZ
Method in brief: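 Conidia of M. gypseum, kept on Sabouraud dextrose agar, were harvested in sterile water and adjusted to 0.5–1.0 OD at 600 nm (~10^5 cells/mL). The suspension was seeded onto Mueller-Hinton agar with 2% glucose and 0.5 µg/ml methylene blue. Compounds in DMSO were loaded at 25 µg per 6 mm paper disk. Inhibition-zone diameters (mm) were read after 5 d, as mean ± SD of four replicates.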

OVCAR-3 [3] = test: Cytotoxicity against human OVCAR3 cells assessed as reduction in cell viability by cell titer 96 aqueous one solution cell proliferation assay; type: functional, cell-based
MDA-MB-435 [4] = test: Cytotoxicity against human MDA-MB-435 cells assessed as reduction in cell viability by cell titer 96 aqueous one solution cell proliferation assay; type: functional, cell-based
Method in brief: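 Cells were grown in RPMI 1640 with 10% FBS and penicillin/streptomycin at 37°C under 5% CO2. Log-phase cells were trypsinized, washed twice, seeded at 5,000 per well and incubated overnight. Compounds were added at final 20, 4, 0.8, 0.16 and 0.032 µM in 0.5% DMSO and incubated for 72 h at 37 °C. Viability was read by MTS-type absorbance assay as % survival versus DMSO control. Vinblastine served as positive control.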

Huh7.5.1 = test: Cytotoxicity against human Huh7.5.1 cells assessed as reduction in cell viability by ATPlite assay; conditions: Huh-7.5.1

COC1=CC(=O)C[C@@H](C)[C@]12Oc1cc(O)cc(OC)c1C2=O
Activity (MDA-MB-231): inactive | Activity (MDA-MB-435 [1]): inactive | Activity (OVCAR-3 [2]): inactive | zone of inhibition at 25 µg/disc (Nannizzia gypsea): 0 mm

COC1=CC(=O)C[C@@H](C)[C@]12Oc1cc(OC)cc(OC)c1C2=O
Activity (MDA-MB-231): inactive | Activity (MDA-MB-435 [1]): inactive | Activity (OVCAR-3 [2]): inactive | zone of inhibition at 25 µg/disc (Nannizzia gypsea): 0 mm

COC1=CC(=O)[C@H](O)[C@@H](C)[C@]12Oc1cc(OC)cc(OC)c1C2=O
Activity (MDA-MB-231): inactive | Activity (MDA-MB-435 [1]): inactive | Activity (OVCAR-3 [2]): inactive | zone of inhibition at 25 µg/disc (Nannizzia gypsea): 0 mm

COC1=CC(=O)C[C@@H](C)[C@]12Oc1c(Cl)c(OC)cc(OC)c1C2=O [GRISEOFULVIN]
Activity (MDA-MB-231): inactive | IC50 (OVCAR-3 [3]): 48.5 µM | IC50 (MDA-MB-435 [4]): 6.4 µM | IC50 (Huh7.5.1): 10 to 25 µM | zone of inhibition at 25 µg/disc (Nannizzia gypsea): 35 mm

COC1=CC(=O)[C@H](O)[C@@H](C)[C@]12Oc1c(Cl)c(OC)cc(OC)c1C2=O
Activity (MDA-MB-231): inactive | Activity (MDA-MB-435 [1]): inactive | Activity (OVCAR-3 [2]): inactive | zone of inhibition at 25 µg/disc (Nannizzia gypsea): 0 mm

COC1=CC(=O)C2=C(O[C@]3(C2=O)C(OC)=CC(=O)C[C@H]3C)C1(F)Cl (mixture of isomers)
Activity (MDA-MB-231): inactive | Activity (MDA-MB-435 [1]): inactive | Activity (OVCAR-3 [2]): inactive | zone of inhibition at 25 µg/disc (Nannizzia gypsea): 0 mm

COC1=CC(=O)[C@H](O)[C@@H](C)[C@]12Oc1c(F)c(OC)cc(OC)c1C2=O
Activity (MDA-MB-231): inactive | Activity (MDA-MB-435 [1]): inactive | Activity (OVCAR-3 [2]): inactive | zone of inhibition at 25 µg/disc (Nannizzia gypsea): 0 mm

COC1=CC(=O)C[C@@H](C)[C@]12Oc1cc(OC)c(F)c(OC)c1C2=O
Activity (MDA-MB-231): inactive | Activity (MDA-MB-435 [1]): inactive | Activity (OVCAR-3 [2]): inactive | zone of inhibition at 25 µg/disc (Nannizzia gypsea): 0 mm

COC1=CC(=O)C[C@@H](C)[C@]12Oc1c(F)c(OC)cc(OC)c1C2=O
Activity (MDA-MB-231): inactive | IC50 (MDA-MB-435 [4]): 22 µM | IC50 (Huh7.5.1): 10 to 25 µM | Activity (OVCAR-3 [2]): inactive | zone of inhibition at 25 µg/disc (Nannizzia gypsea): 34 mm

COC1=CC(=O)[C@H](O)[C@@H](C)[C@]12Oc1cc(OC)c(F)c(OC)c1C2=O
Activity (MDA-MB-231): inactive | Activity (MDA-MB-435 [1]): inactive | Activity (OVCAR-3 [2]): inactive | zone of inhibition at 25 µg/disc (Nannizzia gypsea): 0 mm

COC1=CC(=O)C[C@@H](C)[C@]12Oc1c(Cl)c(O)cc(OC)c1C2=O
Activity (MDA-MB-231): inactive | Activity (MDA-MB-435 [1]): inactive | Activity (OVCAR-3 [2]): inactive | zone of inhibition at 25 µg/disc (Nannizzia gypsea): 0 mm

COC1=CC(=O)C[C@@H](C)[C@]12Oc1c(Cl)c(OC)c(F)c(OC)c1C2=O
Activity (MDA-MB-231): inactive | Activity (MDA-MB-435 [1]): inactive | Activity (OVCAR-3 [2]): inactive | zone of inhibition at 25 µg/disc (Nannizzia gypsea): 23 mm
